Results as given in ChEMBL document CHEMBL3616400, “Design, Synthesis, and Evaluation of Triazole Derivatives That Induce Nrf2 Dependent Gene Products and Inhibit the Keap1-Nrf2 Protein-Protein Interaction” (J Med Chem, 2015).
Calls of active or inactive are those of the source. The calls are words filed in the database; no cut-off is given here.

Assays:
[1] = molecular target: T1, Keap1/Nrf2 (Homo sapiens) (UniProt Q16236+Q14145); test: Inhibition of mCherry labeled Keap1 interaction to DLG motif from Nrf2 in human HEK293 cells at 10 uM by FRET based assay; assay type: cell-based
Outline: (§1)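 HEK293 cells were co-transfected with EGFP-Nrf2 and Keap1-mCherry. Each cell was imaged by FLIM twice: once basal and once 1 h after 10 µM compound. EGFP lifetime and FRET efficiency were calculated in the cytoplasm. High- and low-FRET-efficiency populations were scored to distinguish DLG-dependent binding from ETGE-dependent binding.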

Mus musculus [2] = organism: Mus musculus; test: Increase of Nrf2 protein level in mouse Hepa1c1c7 cells at 10 uM by Western blot analysis; assay type: functional, cell-based; settings: TDE = time-dependent effect
Outline: (§2)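 Hepa1c1c7 cells incubated with test compounds at 10 µM for various exposure times, up to 24 h. Nrf2, HO-1 and NQO1 protein levels assessed by Western blot.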

[3] = molecular target: T2, Nuclear factor erythroid 2-related factor 2 (Mus musculus) (UniProt Q60795); test: Activation of Nrf2 in mouse Hepa1c1c7 cells assessed as increase of HO-1 expression at 10 uM after 6 hrs by Western blot analysis; assay type: cell-based; outline: as §2
T2 sequence (whole entry): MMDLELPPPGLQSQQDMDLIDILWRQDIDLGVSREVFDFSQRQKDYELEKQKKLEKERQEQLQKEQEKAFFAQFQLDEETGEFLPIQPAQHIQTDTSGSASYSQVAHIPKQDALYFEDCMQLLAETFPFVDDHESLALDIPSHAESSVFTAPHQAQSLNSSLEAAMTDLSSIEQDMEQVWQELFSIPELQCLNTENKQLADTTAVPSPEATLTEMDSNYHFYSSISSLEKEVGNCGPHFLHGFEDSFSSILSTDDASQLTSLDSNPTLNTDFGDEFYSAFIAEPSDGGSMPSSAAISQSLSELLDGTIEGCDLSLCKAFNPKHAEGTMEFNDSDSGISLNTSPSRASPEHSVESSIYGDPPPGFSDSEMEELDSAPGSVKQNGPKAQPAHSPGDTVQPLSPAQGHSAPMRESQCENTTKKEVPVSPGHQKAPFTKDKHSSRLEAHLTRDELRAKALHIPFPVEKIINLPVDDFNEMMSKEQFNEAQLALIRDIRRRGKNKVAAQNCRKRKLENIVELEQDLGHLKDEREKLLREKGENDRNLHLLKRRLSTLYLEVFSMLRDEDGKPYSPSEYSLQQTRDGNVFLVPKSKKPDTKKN

[4] = molecular target: T2, Nuclear factor erythroid 2-related factor 2 (Mus musculus); test: Activation of Nrf2 in mouse Hepa1c1c7 cells assessed as increase of NQO1 expression at 10 uM measured before 24 hrs by Western blot analysis; assay type: cell-based; outline: as §2
Mus musculus [5] = organism: Mus musculus; test: Increase of Nrf2 protein level in mouse Hepa1c1c7 cells at 10 uM after 24 hrs by Western blot analysis; assay type: functional, cell-based; outline: as §2
[6] = molecular target: T2, Nuclear factor erythroid 2-related factor 2 (Mus musculus); test: Activation of Nrf2 in mouse Hepa1c1c7 cells assessed as concentration required to 2 fold induction of NQO1 production after 24 hrs by MTT colorimetric assay; assay type: cell-based
Outline: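 Hepa1c1c7 mouse hepatoma cells exposed to a concentration range for 24 h. NQO1 enzymatic activity measured by colorimetric induction assay. Value reported as CD, the concentration giving a two-fold increase in NQO1 activity.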

[7] = Therapeutic index, ratio of GI50 for mouse Hepa1c1c7 cells to CD for activation of Nrf2 in mouse Hepa1c1c7 cells assessed as concentration required to 2 fold induction of NQO1 production; assay type: cell-based; settings: read-out: TI
[8] = molecular target: T1, Keap1/Nrf2 (Homo sapiens); test: Inhibition of mCherry labeled Keap1 interaction to ETGE motif from Nrf2 in human HEK293 cells at 10 uM by FRET based assay; assay type: cell-based; outline: as §1
Keap1/Nrf2 [9] = molecular target: T3, Keap1/Nrf2 (Homo sapiens, UniProt Q14145); test: Inhibition of kelch domain of Keap1 (unknown origin) interaction to high affinity ETGE motif from Nrf2 by fluorescence polarization assay; assay type: protein assay
Outline: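 Competitive fluorescence polarization, dose-response format. Keap1 Kelch domain with fluorescein-labelled Nrf2 ETGE peptide FITC-β-DEETGEF-OH. EC50 derived from dose-response curves.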

[10] = molecular target: T1, Keap1/Nrf2 (Homo sapiens); test: Inhibition of kelch domain of Keap1 (unknown origin) interaction to high affinity ETGE motif from Nrf2 unknown origin) at 100 uM by fluorescence polarization assay; assay type: protein assay
Outline: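 Fluorescence polarization competition. Keap1 Kelch domain with fluorescein-labelled ETGE peptide FITC-β-DEETGEF-OH (β = β-alanine). Displacement measured with a fixed 100 µM inhibitor; percent inhibition reported.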

[11] = molecular target: T2, Nuclear factor erythroid 2-related factor 2 (Mus musculus); test: Activation of Nrf2 in mouse Hepa1c1c7 cells assessed as induction of NQO1 production at 10 uM after 24 hrs by MTT colorimetric assay relative to control; assay type: cell-based
Outline: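 Hepa1c1c7 mouse hepatoma cells treated at a fixed 10 µM for 24 h. NQO1 enzyme activity read by colorimetric induction assay and expressed as fold induction over control.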

Keap1/Nrf2 [12] = molecular target: T3, Keap1/Nrf2; test: Inhibition of Keap1 (unknown origin) interaction to Nrf2; assay type: protein assay
[13] = molecular target: T1, Keap1/Nrf2 (Homo sapiens); test: Inhibition of kelch domain of Keap1 (unknown origin) interaction to high affinity ETGE motif from Nrf2 unknown origin) in presence of 0 to 1 % v/v Triton X100 by fluorescence polarization assay; assay type: protein assay
[14] = molecular target: Kelch-like ECH-associated protein 1 (Homo sapiens) (UniProt Q14145); test: Binding affinity to kelch domain of Keap1 (unknown origin) using high affinity ETGE motif from Nrf2 unknown origin) at 200 uM by fluorescence polarization assay
Mus musculus [15] = organism: Mus musculus; test: Increase of Nrf2 protein level in mouse Hepa1c1c7 cells at 10 uM after 3 to 6 hrs by Western blot analysis; assay type: functional, cell-based; outline: as §2
[16] = Cytotoxicity against mouse Hepa1c1c7 cells assessed as cell viability at 200 uM after 24 to 48 hrs by SRB assay; assay type: cell-based; settings: read-out: Activity
Outline: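 Hepa1c1c7 cells exposed to compounds at up to 200 µM for 24 and 48 h. Viability determined by sulforhodamine B assay.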

T1 sequence (Q14145 whole entry, looked up): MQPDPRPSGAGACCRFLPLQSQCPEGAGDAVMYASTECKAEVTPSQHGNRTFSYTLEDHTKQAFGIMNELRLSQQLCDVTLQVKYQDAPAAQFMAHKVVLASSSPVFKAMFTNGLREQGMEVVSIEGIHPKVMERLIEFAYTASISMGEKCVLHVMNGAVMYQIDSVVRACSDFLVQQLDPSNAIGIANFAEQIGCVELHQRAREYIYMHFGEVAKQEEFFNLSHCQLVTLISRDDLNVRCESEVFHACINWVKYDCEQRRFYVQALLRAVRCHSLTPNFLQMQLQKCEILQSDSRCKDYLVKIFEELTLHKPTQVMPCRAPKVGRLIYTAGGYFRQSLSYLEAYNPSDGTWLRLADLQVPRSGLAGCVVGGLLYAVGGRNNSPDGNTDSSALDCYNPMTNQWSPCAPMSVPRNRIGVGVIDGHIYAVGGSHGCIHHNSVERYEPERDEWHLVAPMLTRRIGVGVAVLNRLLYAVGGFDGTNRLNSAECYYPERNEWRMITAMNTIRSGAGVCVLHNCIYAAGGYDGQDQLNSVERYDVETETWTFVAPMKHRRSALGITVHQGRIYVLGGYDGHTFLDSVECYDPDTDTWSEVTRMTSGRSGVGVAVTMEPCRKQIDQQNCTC
T1 sequence (Q16236 whole entry, looked up): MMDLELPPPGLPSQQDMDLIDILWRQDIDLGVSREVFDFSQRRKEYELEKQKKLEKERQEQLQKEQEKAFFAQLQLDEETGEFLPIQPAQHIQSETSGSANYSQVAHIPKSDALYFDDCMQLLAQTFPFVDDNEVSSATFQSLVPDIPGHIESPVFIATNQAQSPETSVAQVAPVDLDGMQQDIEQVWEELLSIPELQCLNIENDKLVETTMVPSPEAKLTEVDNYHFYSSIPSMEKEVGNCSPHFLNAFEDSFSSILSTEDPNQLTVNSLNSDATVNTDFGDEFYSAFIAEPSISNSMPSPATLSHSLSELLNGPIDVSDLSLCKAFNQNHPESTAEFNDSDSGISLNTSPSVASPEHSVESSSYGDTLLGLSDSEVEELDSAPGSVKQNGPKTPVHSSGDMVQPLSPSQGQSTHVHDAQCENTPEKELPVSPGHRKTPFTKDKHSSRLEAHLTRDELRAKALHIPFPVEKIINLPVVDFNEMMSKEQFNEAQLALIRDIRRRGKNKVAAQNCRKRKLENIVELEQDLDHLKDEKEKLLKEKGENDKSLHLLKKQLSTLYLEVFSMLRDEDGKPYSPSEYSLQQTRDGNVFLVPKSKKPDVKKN
T3 sequence (Q16236 whole entry, the tested form may be a part): as the sequence (Q16236 whole entry, looked up) above
T3 sequence (Q14145 whole entry, the tested form may be a part): as the sequence (Q14145 whole entry, looked up) above
Kelch-like ECH-associated protein 1 (Homo sapiens), sequence (Q14145 whole entry, the tested form may be a part): as the sequence (Q14145 whole entry, looked up) above

Compound | inhibition [1] | Activity (Mus musculus [2]) | Activity [3] | Activity [4] | Activity (Mus musculus [5]) | CD [6] [µM] | selectivity ratio [7] | inhibition [8] | EC50 (Keap1/Nrf2 [9]) [µM] | inhibition [10] [%] | fold change (FC) [11] | EC50 (Keap1/Nrf2 [12]) [µM] | inhibition [13] | Activity [14] | Activity (Mus musculus [15]) | viability at 200 µM [16] [%]
C[S+]([O-])CCCCN=C=S (stereo not given) [SULFORAPHANE] | Active | tde | Active | inactive | Active | 0.3 | 250 | inactive | – | – | – | – | – | – | – | –
CC(C)(C)c1cccc(-n2cc(-c3cccc([N+](=O)[O-])c3)nn2)c1 | – | – | – | – | inactive | > 10 | – | – | 37.8 | 69.8 | 1.93 | – | – | – | – | –
Cc1cccc(-n2cc(-c3cccc([N+](=O)[O-])c3)nn2)c1 | – | tde | Active | inactive | Active | 1.3 | – | – | 10 | 68.9 | 2.2 | – | – | – | – | –
O=[N+]([O-])c1cccc(-c2cn(-c3cccc(Br)c3)nn2)c1 | – | – | – | – | – | 1.2 | – | – | 24.5 | 68.2 | 2.94 | – | – | – | – | –
Ac-WRQDIDL-OH | – | – | – | – | – | – | – | – | – | – | – | 17.1 | – | – | – | –
O=[N+]([O-])c1cccc(-c2cn(-c3cccc(I)c3)nn2)c1 | Active | tde | Active | inactive | Active | 0.6 | > 1000 | inactive | 7.1 | 67.2 | 4 | – | Active | Active | Active | 100
O=C(O)c1cccc(-n2cc(-c3cccc([N+](=O)[O-])c3)nn2)c1 | – | – | – | – | – | > 10 | – | – | 5 | 80.1 | 0.83 | – | – | – | – | –
